Measurements: ChEMBL document CHEMBL1949521, “Discovery of CC-930, an orally active anti-fibrotic JNK inhibitor” (Bioorg Med Chem Lett, 2012)
Values after ≈ are worked out from the molar mass of the structure shown. Active and inactive are the calls of the source. No cut-off for these calls is given here.

Experiments:
[1] = Volume of distribution at steady state in dog at 1 mg/kg, iv; format: ADME, organism-based, Canis lupus familiaris; design: dose 1 mg/kg, route intravenous; settings: in vivo, read-out: Vdss
Rattus norvegicus [2] = assay: Toxicity in rat assessed as histological changes at 90 mg/kg, po qd for 4 days; format: organism-based; design: dose 90 mg/kg, route oral; settings: in vivo, 96 h
Summary of the method: (§1)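 Male rats dosed once daily for 4 days by oral gavage with suspensions in aqueous CMC at 30, 90 and 300 mg/kg. Adverse observations were recorded and histology examined.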

[3] = Cmax in cynomolgus monkey at 10 mg/kg, po; format: ADME, organism-based, Macaca fascicularis; design: dose 10 mg/kg, route oral; settings: in vivo
Summary of the method: (§2)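 Oral dose of 10 mg/kg given as a suspension in aqueous 0.5% CMC/0.25% Tween 80. Plasma AUC, Cmax and Tmax were taken from the oral arm. Bioavailability was derived against the intravenous arm in the same species.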

[4] = Cmax in dog at 10 mg/kg, po; format: ADME, organism-based, Canis lupus familiaris; design: dose 10 mg/kg, route oral; settings: in vivo; summary of the method: as §2
[5] = AUC in cynomolgus monkey at 10 mg/kg, po; format: ADME, organism-based, Macaca fascicularis; design: dose 10 mg/kg, route oral; settings: plasma; summary of the method: as §2
[6] = Volume of distribution at steady state in rat at 2 mg/kg, iv; format: ADME, organism-based; design: dose 2 mg/kg, route intravenous; settings: in vivo, read-out: Vdss
Summary of the method: (§3)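 Rats dosed intravenously at 2 mg/kg in a solution of 5% DMA and 30% PEG 400.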

Mus musculus [7] = assay: Antifibrotic activity in bleomycin-induced C57B1/6 mouse model assessed as inhibition of lymphocytes in bronchoalveolar lavage at 25 to 150 mg/kg, po bid administered 2 hrs prior bleomycin induction for 13 days; format: functional, organism-based; settings: Lung
Summary of the method: (§4)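 Mice received oral doses prophylactically at 25, 50, 100 and 150 mg/kg before bleomycin instillation, then twice daily for 13 days. White blood cells, monocytes and lymphocytes were counted in bronchoalveolar lavage, and lung fibrosis was scored, each against a vehicle control.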

Mus musculus [8] = assay: Antifibrotic activity in bleomycin-induced C57B1/6 mouse model assessed as inhibition of monocytes in bronchoalveolar lavage at 25 to 150 mg/kg, po bid administered 2 hrs prior bleomycin induction for 13 days; format: functional, organism-based; settings: Lung; summary of the method: as §4
Rattus norvegicus [9] = assay: Toxicity in rat assessed as adverse effects at 90 mg/kg, po qd for 4 days; format: organism-based; design: dose 90 mg/kg, route oral; settings: in vivo, 96 h; summary of the method: as §1
[10] = Mean residence time in dog at 1 mg/kg, iv; format: ADME, organism-based, Canis lupus familiaris; design: dose 1 mg/kg, route intravenous; settings: in vivo
[11] = Cmax in rat at 10 mg/kg, po; format: ADME, organism-based; design: dose 10 mg/kg, route oral; settings: in vivo; summary of the method: as §2
[12] = Mean residence time in rat at 2 mg/kg, iv; format: ADME, organism-based; design: dose 2 mg/kg, route intravenous; settings: in vivo; summary of the method: as §3
Mus musculus [13] = assay: Antifibrotic activity in bleomycin-induced C57B1/6 mouse model assessed as inhibition of white blood cells in bronchoalveolar lavage at 25 to 150 mg/kg, po bid administered 2 hrs prior bleomycin induction for 13 days; format: functional, organism-based; settings: Lung; summary of the method: as §4
[14] = Tmax in cynomolgus monkey at 10 mg/kg, po; format: ADME, organism-based, Macaca fascicularis; design: dose 10 mg/kg, route oral; settings: in vivo; summary of the method: as §2
[15] = Oral bioavailability in rat at 10 mg/kg; format: ADME, organism-based; settings: in vivo; summary of the method: as §2
[16] = target: Mitogen-activated protein kinase 3 (Homo sapiens, UniProt P27361); assay: Inhibition of ERK1
Canis familiaris [17] = assay: Oral bioavailability in dog at 10 mg/kg; format: ADME, organism-based, Canis lupus familiaris; settings: in vivo; summary of the method: as §2
[18] = AUC in rat at 2 mg/kg, iv; format: ADME, organism-based; design: dose 2 mg/kg, route intravenous; settings: plasma; summary of the method: as §3
Canis familiaris [19] = assay: AUC in dog at 1 mg/kg, iv; format: ADME, organism-based, Canis lupus familiaris, Plasma; design: dose 1 mg/kg, route intravenous; settings: in vivo
[20] = Dissociation constant, pKa of the compound; format: physicochemical
[21] = Solubility in simulated intestinal fluid; format: physicochemical
[22] = Volume of distribution at steady state in cynomolgus monkey at 1 mg/kg, iv; format: ADME, organism-based, Macaca fascicularis; design: dose 1 mg/kg, route intravenous; settings: in vivo, read-out: Vdss
Summary of the method: (§5)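 Intravenous dose of 1 mg/kg given to monkeys in a solution of 5% DMA and 95% isotonic citrate buffer (50 mM, pH 5.0).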

Cytochrome P450 2D6 = Cytochrome P450 2D6 (Homo sapiens, UniProt P10635); assay: Inhibition of CYP2D6; format: ADME
Mus musculus [23] = assay: Antifibrotic activity in bleomycin-induced C57B1/6 mouse model assessed as reduction in lung fibrosis score at 25 to 150 mg/kg, po bid administered 2 hrs prior bleomycin induction for 13 days; format: functional; design: scale not given: the % may be the effect or the level left; settings: dose mg/kg 25-150; summary of the method: as §4
[24] = Clearance in dog at 1 mg/kg, iv; format: ADME, organism-based, Canis lupus familiaris; design: dose 1 mg/kg, route intravenous; settings: in vivo
Canis familiaris [25] = assay: AUC in dog at 10 mg/kg, po; format: ADME, organism-based, Canis lupus familiaris, Plasma; design: dose 10 mg/kg, route oral; settings: in vivo; summary of the method: as §2
Salmonella typhimurium = assay: Mutagenic activity in Salmonella Typhimurium by Ames test; format: toxicity, organism-based; settings: salmonella enterica subsp. enterica serovar typhimurium
[26] = Mean residence time in cynomolgus monkey at 1 mg/kg, iv; format: ADME, organism-based, Macaca fascicularis; design: dose 1 mg/kg, route intravenous; settings: in vivo; summary of the method: as §5
[27] = Clearance in cynomolgus monkey at 1 mg/kg, iv; format: ADME, organism-based, Macaca fascicularis; design: dose 1 mg/kg, route intravenous; settings: in vivo; summary of the method: as §5
[28] = Clearance in rat at 2 mg/kg, iv; format: ADME, organism-based; design: dose 2 mg/kg, route intravenous; settings: in vivo; summary of the method: as §3
[29] = AUC in rat at 10 mg/kg, po; format: ADME, organism-based; design: dose 10 mg/kg, route oral; settings: plasma; summary of the method: as §2
Mus musculus [30] = assay: Antifibrotic activity in bleomycin-induced C57B1/6 mouse model assessed as reduction in lung fibrosis score compound po bid administered 2 hrs prior bleomycin induction for 13 days; format: functional, organism-based; summary of the method: as §4
[31] = Oral bioavailability in cynomolgus monkey at 10 mg/kg; format: ADME, organism-based, Macaca fascicularis; settings: in vivo; summary of the method: as §2
[32] = Tmax in dog at 10 mg/kg, po; format: ADME, organism-based, Canis lupus familiaris; design: dose 10 mg/kg, route oral; settings: in vivo; summary of the method: as §2
[33] = Lipophilicity, log D of the compound; format: physicochemical; settings: octanol/water
[34] = Oral bioavailability in rat; format: ADME, organism-based; settings: in vivo
[35] = Tmax in rat at 10 mg/kg, po; format: ADME, organism-based; design: dose 10 mg/kg, route oral; settings: in vivo; summary of the method: as §2
Cytochrome P450 3A4 = Cytochrome P450 3A4 (Homo sapiens, UniProt P08684); assay: Inhibition of CYP3A4; format: ADME
[36] = AUC in cynomolgus monkey at 1 mg/kg, iv; format: ADME, organism-based, Macaca fascicularis; design: dose 1 mg/kg, route intravenous; settings: plasma; summary of the method: as §5
Rattus norvegicus [37] = assay: Antiinflammatory activity in CD rat assessed as inhibition of LPS-stimulated TNFalpha production at 30 mg/kg, po administered 1 hr prior LPS challenge measured after 90 mins by ELISA; format: functional
Summary of the method: (§6)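 Acute PK-PD model in rats: compound given by oral gavage at 10 or 30 mg/kg, then lipopolysaccharide injected, and plasma TNF-alpha release measured.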

[38] = target: Mitogen-activated protein kinase 14 (Homo sapiens, UniProt Q16539); assay: Inhibition of p38alpha using myelin basic protein as substrate preincubated for 15 mins prior ATP addition measured after 60 mins by scintillation counting
Rattus norvegicus [39] = assay: Antiinflammatory activity in CD rat assessed as inhibition of LPS-stimulated TNFalpha production at 10 mg/kg, po administered 1 hr prior LPS challenge measured after 90 mins by ELISA; format: functional; summary of the method: as §6

Chain of Cytochrome P450 3A4 (P08684 whole entry): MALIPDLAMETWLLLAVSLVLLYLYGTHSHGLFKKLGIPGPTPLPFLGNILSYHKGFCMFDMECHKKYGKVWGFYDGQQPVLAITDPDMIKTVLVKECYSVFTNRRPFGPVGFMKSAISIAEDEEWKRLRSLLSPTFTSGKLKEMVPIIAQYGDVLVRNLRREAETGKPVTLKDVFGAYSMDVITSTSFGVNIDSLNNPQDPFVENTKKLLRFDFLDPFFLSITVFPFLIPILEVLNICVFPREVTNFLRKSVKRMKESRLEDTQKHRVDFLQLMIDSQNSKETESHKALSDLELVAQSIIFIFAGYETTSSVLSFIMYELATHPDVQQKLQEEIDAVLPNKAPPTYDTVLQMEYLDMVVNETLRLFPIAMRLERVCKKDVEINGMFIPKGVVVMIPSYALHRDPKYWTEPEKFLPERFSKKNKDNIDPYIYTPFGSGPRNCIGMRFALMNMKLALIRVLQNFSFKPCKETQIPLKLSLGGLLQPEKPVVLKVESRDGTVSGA
Chain of Mitogen-activated protein kinase 14 (Q16539 whole entry): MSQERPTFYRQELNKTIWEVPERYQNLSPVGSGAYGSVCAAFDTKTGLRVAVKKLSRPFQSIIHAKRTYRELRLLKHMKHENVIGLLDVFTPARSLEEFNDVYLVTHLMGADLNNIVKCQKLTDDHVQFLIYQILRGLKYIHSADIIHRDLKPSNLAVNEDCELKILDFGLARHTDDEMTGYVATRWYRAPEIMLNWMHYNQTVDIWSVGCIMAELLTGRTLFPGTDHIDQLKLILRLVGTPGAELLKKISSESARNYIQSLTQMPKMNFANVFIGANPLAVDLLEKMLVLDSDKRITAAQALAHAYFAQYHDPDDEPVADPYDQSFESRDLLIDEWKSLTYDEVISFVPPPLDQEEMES
Chain of Mitogen-activated protein kinase 3 (P27361 whole entry): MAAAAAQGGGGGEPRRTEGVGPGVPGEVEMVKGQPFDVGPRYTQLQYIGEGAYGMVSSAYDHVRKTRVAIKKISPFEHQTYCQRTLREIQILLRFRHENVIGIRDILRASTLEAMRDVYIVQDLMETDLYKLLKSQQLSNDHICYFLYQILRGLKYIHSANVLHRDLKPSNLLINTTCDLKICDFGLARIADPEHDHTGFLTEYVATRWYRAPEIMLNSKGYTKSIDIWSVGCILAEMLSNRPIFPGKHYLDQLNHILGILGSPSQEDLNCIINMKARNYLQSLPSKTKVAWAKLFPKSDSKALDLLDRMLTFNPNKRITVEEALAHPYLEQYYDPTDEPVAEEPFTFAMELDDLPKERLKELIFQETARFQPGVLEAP
Chain of Cytochrome P450 2D6 (P10635 whole entry): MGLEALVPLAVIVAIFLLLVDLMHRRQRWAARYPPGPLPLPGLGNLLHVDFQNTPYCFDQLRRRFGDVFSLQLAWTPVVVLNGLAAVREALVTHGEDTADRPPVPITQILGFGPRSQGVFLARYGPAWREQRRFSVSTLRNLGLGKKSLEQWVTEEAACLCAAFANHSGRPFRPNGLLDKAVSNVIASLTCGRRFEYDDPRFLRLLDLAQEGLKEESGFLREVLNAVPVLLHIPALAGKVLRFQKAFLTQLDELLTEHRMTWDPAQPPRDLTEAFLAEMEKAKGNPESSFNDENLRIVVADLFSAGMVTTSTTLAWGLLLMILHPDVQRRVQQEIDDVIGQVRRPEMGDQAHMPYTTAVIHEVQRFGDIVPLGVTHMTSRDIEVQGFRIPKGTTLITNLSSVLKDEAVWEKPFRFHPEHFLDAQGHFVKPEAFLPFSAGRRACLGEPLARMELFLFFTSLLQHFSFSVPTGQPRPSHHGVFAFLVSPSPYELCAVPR

O[C@H]1CC[C@H](Nc2ncc3nc(Nc4c(F)cc(F)cc4F)n([C@H]4CCOC4)c3n2)CC1 [TANZISERTIB]
Vd [1]: 1.5 L/kg
Activity (Rattus norvegicus [2]): Non-toxic
Cmax [3]: 11 µM
Cmax [4]: 7.2 µM
AUC [5]: 100 µM·h
Vd [6]: 1.7 L/kg
inhibition (Mus musculus [7]): Active
inhibition (Mus musculus [8]): Active
Activity (Rattus norvegicus [9]): Non-toxic
MRT [10]: 7.3 h
Cmax [11]: 0.7 µM
MRT [12]: 0.7 h
inhibition (Mus musculus [13]): Active
Tmax [14]: 1.3 h
bioavailability [15]: 30%
IC50 [16]: 480 nM
F (Canis familiaris [17]): 27%
AUC [18]: 1.9 µM·h
AUC (Canis familiaris [19]): 11 µM·h
pKa [20]: 5.47
solubility [21]: 780 µg/mL (≈ 1740 µM)
Vd [22]: 1.6 L/kg
inhibition (INH) (Cytochrome P450 2D6): Not Active
Activity (Mus musculus [23]): 18%
clearance [24]: 3.4 mL/min/kg
AUC (Canis familiaris [25]): 86 µM·h
Activity (Salmonella typhimurium): Non-toxic
MRT [26]: 10 h
clearance [27]: 2.9 mL/min/kg
clearance [28]: 39 mL/min/kg
AUC [29]: 3.1 µM·h
Activity (Mus musculus [30]): Dose-dependent effect
bioavailability [31]: 77%
Tmax [32]: 2.5 h
logD [33]: 1.93
bioavailability [34]: 30%
Tmax [35]: 1.5 h
inhibition (INH) (Cytochrome P450 3A4): Not Active
AUC [36]: 13 µM·h
inhibition in vivo at 30 mg/kg (Rattus norvegicus [37]): 77%
IC50 [38]: 3400 nM
inhibition in vivo at 10 mg/kg (Rattus norvegicus [39]): 23%
